Columns and labels:
[1] = test system: Mus musculus; assay: Antidepressant activity in C57BL/6J mouse assessed as immobility time at […], ip measured over 6 mins by tail suspension test (reference value: 160.7 +/- 12 to 170.6 +/- 9 sec); format: functional
[2] = test system: Mus musculus; assay: Antidepressant activity in C57BL/6J mouse assessed as immobility time at 5 mg/kg, ip measured over 6 mins by tail suspension test (reference value: 160.7 +/- 12 to 170.6 +/- 9 sec); format: functional
[3] = test system: Mus musculus; assay: Antidepressant activity in ip dosed albino Swiss mouse assessed as decrease in immobility time at MED by forced swim test; format: functional
[4] = species: Homo sapiens; assay: Selectivity index ratio of Ki for human 5-HT1A receptor to Ki for human 5-HT7B
[5] = molecular target: D(2) dopamine receptor (Homo sapiens, UniProt P14416); assay: Displacement of [3H]-Raclopride from human D2L receptor expressed in HEK293 cells after 1 hr; format: cell-based
Chain of D(2) dopamine receptor (P14416 whole entry): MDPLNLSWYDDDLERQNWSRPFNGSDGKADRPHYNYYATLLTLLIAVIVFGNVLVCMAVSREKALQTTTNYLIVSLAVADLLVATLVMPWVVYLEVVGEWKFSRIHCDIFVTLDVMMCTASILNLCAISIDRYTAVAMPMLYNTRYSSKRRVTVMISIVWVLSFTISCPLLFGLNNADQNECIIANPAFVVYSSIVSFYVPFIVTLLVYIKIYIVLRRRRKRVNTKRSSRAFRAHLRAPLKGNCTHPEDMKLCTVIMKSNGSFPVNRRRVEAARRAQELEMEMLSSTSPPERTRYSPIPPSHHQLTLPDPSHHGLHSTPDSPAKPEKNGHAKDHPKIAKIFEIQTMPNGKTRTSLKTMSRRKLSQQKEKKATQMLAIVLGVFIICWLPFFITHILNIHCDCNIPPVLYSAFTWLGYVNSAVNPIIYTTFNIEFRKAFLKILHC
Method in brief: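 Membranes from stably transfected HEK293 cells were homogenized in assay buffer and spun twice at 35,000 g with a 15-min 37 °C step between. Binding ran 1 h at 37 °C and was stopped by rapid filtration, then filter radioactivity was counted. 5-HT6 buffer: 50 mM Tris-HCl, 0.5 mM EDTA, 4 mM MgCl2, with methiothepine for nonspecific binding. D2L buffer: Tris-HCl, EDTA, MgCl2, 120 mM NaCl, KCl, CaCl2, ascorbate, with (+)butaclamol for nonspecific binding. Triplicate, 7–8 concentrations (10^-11–10^-4 M).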

[6] = molecular target: 5-hydroxytryptamine receptor 2A (Homo sapiens, UniProt P28223); assay: Displacement of [3H]-Ketanserin from human 5-HT2A receptor expressed in HEK293 cells after 1 hr; format: cell-based
Chain of 5-hydroxytryptamine receptor 2A (P28223 whole entry): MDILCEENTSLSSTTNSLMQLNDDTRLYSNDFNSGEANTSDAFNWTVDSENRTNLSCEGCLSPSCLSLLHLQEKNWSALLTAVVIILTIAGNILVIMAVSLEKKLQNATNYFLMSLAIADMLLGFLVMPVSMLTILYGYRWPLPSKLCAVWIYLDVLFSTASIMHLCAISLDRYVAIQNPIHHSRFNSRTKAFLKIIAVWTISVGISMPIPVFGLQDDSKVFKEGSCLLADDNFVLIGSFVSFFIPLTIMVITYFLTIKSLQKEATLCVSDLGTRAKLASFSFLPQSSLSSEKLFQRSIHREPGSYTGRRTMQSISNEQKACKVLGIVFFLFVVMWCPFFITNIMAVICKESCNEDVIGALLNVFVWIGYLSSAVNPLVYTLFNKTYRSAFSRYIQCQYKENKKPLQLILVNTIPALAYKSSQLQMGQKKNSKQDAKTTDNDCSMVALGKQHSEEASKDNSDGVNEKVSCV

[7] = molecular target: T1, 5-hydroxytryptamine receptor 7 (Homo sapiens, UniProt P34969); assay: Antagonist activity at human 5-HT7B receptor expressed in […] cells assessed as inhibition of 5-CT induced cAMP production at 10^-6 M after 30 mins by TR-FRET assay; format: functional, cell-based
T1 sequence (P34969 whole entry): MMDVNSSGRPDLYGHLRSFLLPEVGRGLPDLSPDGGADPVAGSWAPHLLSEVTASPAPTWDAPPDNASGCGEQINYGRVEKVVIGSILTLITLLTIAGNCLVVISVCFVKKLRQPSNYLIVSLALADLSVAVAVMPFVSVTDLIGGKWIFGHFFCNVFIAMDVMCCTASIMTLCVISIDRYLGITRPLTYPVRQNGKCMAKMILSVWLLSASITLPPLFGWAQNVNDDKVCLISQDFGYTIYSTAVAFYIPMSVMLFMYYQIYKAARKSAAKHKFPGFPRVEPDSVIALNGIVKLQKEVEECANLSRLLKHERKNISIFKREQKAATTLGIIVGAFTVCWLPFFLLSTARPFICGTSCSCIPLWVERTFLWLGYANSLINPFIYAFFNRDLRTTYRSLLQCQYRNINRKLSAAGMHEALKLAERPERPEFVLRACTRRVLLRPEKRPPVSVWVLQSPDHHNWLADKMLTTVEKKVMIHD

[8] = molecular target: T1, 5-hydroxytryptamine receptor 7; assay: Displacement of [3H]-5-CT from human 5-HT7B receptor expressed in HEK293 cells after 1 hr; format: cell-based
Method in brief: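 Competition binding on membranes from HEK293 cells stably expressing human 5-HT7b or 5-HT1A. Incubation 1 h, at 37 °C for 5-HT7b and at room temperature for 5-HT1A. Non-specific binding defined with 10 µM 5-HT.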

[9] = test system: Mus musculus; assay: Antidepressant activity in C57BL/6J mouse assessed as average force at 0.625 mg/kg, ip measured over 6 mins by tail suspension test (reference value: 0.281 +/- 0.018 to 0.359 +/- 0.027 N); format: functional
[10] = test system: Mus musculus; assay: Antidepressant activity in C57BL/6J mouse assessed as average force at […] mg/kg, ip measured over 6 mins by tail suspension test (reference value: 0.281 +/- 0.018 to 0.359 +/- 0.027 N); format: functional
[11] = test system: Mus musculus; assay: Toxicity in ip dosed Albino Swiss mouse assessed as effect on spontaneous locomotory activity at MED measured over 2 to 6 mins; settings: in vivo

SMILES: O=S(=O)(NC1CCN(CCOc2ccccc2C2CCCC2)CC1)c1cccc(F)c1
- Time [1]: 103.5 s
- Time [2]: 142.8 s
- inhibition (INH) [3]: 18%
- Ratio Ki [4]: 31
- Ki [5]: 322 nM
- Ki [6]: 303 nM
- inhibition [7]: 90%
- Ki [8]: 19 nM
- Activity [9]: 0.18 N
- Activity [10]: 0.29 N
- Activity [11]: Non-toxic

From ChEMBL document CHEMBL3758131, “Towards new 5-HT7 antagonists among arylsulfonamide derivatives of (aryloxy)ethyl-alkyl amines: Multiobjective based design, synthesis, and antidepressant and anxiolytic properties” (Eur J Med Chem, 2016)
